Assay results: article PMC12780024 (Nature Communications, 2025)
Blank lines part the entries; values can stand above or below the molecule they belong to. Square brackets hold non-standard residues; d marks the D form. Ends that are not written are not given here. Hyp = O=C(O)[C@@H]1C[C@@H](O)CN1

Legend:
[1] = tested on: Arabidopsis seedlings (primary root); assay: Primary root growth inhibition / LRR-RLK screening; type: in vivo, Arabidopsis thaliana; details: 0.75 µM CLE5p
Procedure, shortened: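 Arabidopsis lrr-rlk mutant seedlings were germinated on 1/2MS agar for 3 days. They were then transferred to 1/2MS agar containing 0.75 µM test peptide. Primary root length was measured after 3 days of peptide treatment.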

[2] = biological target: BAM1 extracellular domain; assay: Isothermal titration calorimetry; type: binding, Arabidopsis thaliana; details: read-out: dissociation constant (Kd); ITC, MicroCal ITC200, 37 °C, 1 mM CLE5p into 0.1 mM GST-BAM1, 20 mM Tris-HCl pH 7.5, 25 mM NaCl, 5% glycerol; One Set of Sites; ± fitting errors; repeated twice
Procedure, shortened: (§1)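 Recombinant GST-fused receptor protein, gel-filtered into titration buffer, titrated at 37 °C with sequential injections of test peptide at 180 s intervals. Cell stirred at 800 rpm, reference power 5 µcal/s. GST alone served as negative control. Data fitted to a one-set-of-sites model to give Kd, stoichiometry N, ΔG, ΔH and -TΔS.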

[3] = tested on: H2O2 accumulation in rosette leaves; assay: DAB staining of H2O2 in leaves; type: in vivo, Arabidopsis thaliana; details: 2 h
Procedure, shortened: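 Four-week-old rosette leaves treated 2 h with test peptide (100 µM) or hormone control (1 µM), then immersed in freshly prepared 100 µg/ml DAB in the dark for 8 h. Fixed and bleached in ethanol/acetic acid/glycerol (3:1:1), rinsed with distilled water, and photographed on a white background for H2O2 staining.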

[4] = biological target: GHR1 extracellular domain; assay: Isothermal titration calorimetry; type: binding, Arabidopsis thaliana; details: read-out: dissociation constant (Kd); ITC, MicroCal ITC200, 37 °C, 1 mM CLE5p into 0.1 mM GST-GHR1, 20 mM Tris-HCl pH 7.5, 25 mM NaCl, 5% glycerol; One Set of Sites; ± fitting errors; repeated twice
Procedure, shortened: as §1

[5] = tested on: stomata (guard cells) of Arabidopsis leaves; assay: Stomatal aperture measurement; type: cell-based, Arabidopsis thaliana
Procedure, shortened: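 Abaxial epidermis peeled from leaves of 3–4-week-old plants. Pore width and length measured by light microscopy and expressed as W/L ratio. n = 15 per time point, at least three independent experiments.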

[6] = cited from earlier work
[7] = tested on: SRK2D; assay: Protein mobility shift assay; type: cell-based, Arabidopsis thaliana; details: wild type protoplasts, 1 μM, 30 min, Phos-Tag; diminished by phosphatase
Procedure, shortened: (§2)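 Mesophyll protoplasts (6 × 10^4) transfected with 10 µg 35S::kinase-GFP plasmid and kept 18 h at 21 °C in W5 under continuous light. Treated with 1 µM peptide or ABA for up to 30 min, frozen, ground and lysed (Tris pH 7.5 buffer). Cleared lysate run on Phos-Tag SDS-PAGE and blotted with anti-GFP; tubulin as internal control. For dephosphorylation, lysate incubated with λ-phosphatase at 30 °C for 30 min, with or without NaF/NaVO3 inhibitors.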

[8] = tested on: SRK2E; assay: Protein mobility shift assay; type: cell-based, Arabidopsis thaliana; details: wild type protoplasts, 1 μM, 30 min, Phos-Tag; diminished by phosphatase
Procedure, shortened: as §2

[9] = tested on: Arabidopsis leaves; assay: Time-resolved stomatal conductance; type: in vivo, Arabidopsis thaliana
Procedure, shortened: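 Plants grown in short days (10/14 h) at 22 °C. Detached leaves equilibrated in an LI-6800 chamber until gsw was stable, then given 2 µM ABA. Chamber settings: 200 µmol m−2 s−1 light (90% red, 10% blue), 22 °C, 75% RH, 400 ppm CO2, […]. Time-resolved gsw reported as mean ± s.d. of at least three biological replicates.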

[10] = biological target: T1, GST-BAM1 (LRR repeats of BARELY ANY MERISTEM 1, N-terminal GST fusion) (Arabidopsis thaliana); assay: ITC
T1 sequence (O49545 whole entry, looked up): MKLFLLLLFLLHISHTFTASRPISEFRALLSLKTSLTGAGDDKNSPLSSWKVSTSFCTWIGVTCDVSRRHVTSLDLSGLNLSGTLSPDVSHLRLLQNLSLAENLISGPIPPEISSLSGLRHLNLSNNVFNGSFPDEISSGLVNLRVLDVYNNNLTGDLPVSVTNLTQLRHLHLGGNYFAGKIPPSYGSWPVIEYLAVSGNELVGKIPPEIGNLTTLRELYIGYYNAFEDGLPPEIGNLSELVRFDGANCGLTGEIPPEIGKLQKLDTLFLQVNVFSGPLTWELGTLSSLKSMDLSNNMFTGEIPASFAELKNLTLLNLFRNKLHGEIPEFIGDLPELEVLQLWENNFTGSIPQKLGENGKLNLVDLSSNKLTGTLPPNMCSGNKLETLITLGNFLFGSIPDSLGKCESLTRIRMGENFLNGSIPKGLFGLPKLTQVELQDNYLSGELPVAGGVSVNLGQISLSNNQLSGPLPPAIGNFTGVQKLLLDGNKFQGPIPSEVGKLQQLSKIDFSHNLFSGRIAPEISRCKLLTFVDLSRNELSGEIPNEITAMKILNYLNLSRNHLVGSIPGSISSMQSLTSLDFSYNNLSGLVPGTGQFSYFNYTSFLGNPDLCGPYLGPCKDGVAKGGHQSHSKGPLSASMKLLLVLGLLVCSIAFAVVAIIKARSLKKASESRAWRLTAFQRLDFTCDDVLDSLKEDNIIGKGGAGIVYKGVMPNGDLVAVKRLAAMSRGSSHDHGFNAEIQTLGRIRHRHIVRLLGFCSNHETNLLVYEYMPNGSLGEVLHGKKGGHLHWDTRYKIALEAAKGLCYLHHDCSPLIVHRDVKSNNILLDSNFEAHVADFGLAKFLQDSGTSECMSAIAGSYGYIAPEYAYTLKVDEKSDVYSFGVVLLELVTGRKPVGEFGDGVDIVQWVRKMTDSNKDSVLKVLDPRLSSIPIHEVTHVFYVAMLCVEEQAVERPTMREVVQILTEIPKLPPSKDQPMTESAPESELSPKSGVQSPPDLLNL

[11] = biological target: T2, GST-GHR1 (LRR repeats of GUARD CELL HYDROGEN PEROXIDE-… 1, N-terminal GST fusion) (Arabidopsis thaliana); assay: ITC
T2 sequence (C0LGQ9 whole entry, looked up): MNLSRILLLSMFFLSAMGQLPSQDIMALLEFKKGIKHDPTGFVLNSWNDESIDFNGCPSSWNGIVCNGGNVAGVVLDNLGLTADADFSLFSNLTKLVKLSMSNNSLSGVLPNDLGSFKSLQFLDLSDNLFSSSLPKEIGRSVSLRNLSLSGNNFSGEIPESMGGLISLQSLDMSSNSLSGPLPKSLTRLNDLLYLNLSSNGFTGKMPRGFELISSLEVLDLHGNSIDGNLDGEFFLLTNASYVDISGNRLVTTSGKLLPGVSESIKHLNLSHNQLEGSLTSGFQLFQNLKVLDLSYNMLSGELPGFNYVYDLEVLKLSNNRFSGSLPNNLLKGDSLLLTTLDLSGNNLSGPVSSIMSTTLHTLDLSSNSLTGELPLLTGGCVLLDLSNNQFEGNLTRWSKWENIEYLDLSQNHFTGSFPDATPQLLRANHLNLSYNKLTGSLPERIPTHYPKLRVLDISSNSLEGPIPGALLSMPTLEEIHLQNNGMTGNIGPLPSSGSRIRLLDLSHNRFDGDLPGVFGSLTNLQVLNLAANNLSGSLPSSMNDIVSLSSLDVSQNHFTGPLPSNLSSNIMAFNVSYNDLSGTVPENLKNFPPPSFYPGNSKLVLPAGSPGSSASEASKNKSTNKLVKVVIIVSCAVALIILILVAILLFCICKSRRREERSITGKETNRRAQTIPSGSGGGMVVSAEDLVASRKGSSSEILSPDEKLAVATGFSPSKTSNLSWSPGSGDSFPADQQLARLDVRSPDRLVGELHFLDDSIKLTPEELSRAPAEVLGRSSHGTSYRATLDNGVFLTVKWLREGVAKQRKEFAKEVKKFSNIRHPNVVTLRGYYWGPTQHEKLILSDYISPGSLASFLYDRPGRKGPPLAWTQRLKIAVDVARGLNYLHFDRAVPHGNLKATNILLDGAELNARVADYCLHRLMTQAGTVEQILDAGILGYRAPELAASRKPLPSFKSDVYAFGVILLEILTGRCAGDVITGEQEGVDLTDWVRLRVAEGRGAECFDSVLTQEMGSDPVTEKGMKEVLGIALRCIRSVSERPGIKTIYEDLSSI

Kd [2]: 2.52 µM | Kd [4]: 7.39 µM
Molecule: CLE5p: mature CLE5 dodecapeptide, hydroxyproline at residues 4 and 7, non-arabinosylated (RVS[Hyp]GG[Hyp]DPQHH)
root growth inhibition, in words ([1]; bam1-3, ghr1, bam1-3ghr1 seedlings): Neither single bam1-3 and ghr1 nor double bam1-3ghr1 mutants showed significant growth defects | root growth inhibition, in words ([1]; bam3 and wild type seedlings): sensitive to the CLE5p-induced root growth inhibition | H2O2 accumulation (DAB staining) ([3]; 100 µM CLE5p, detached leaves): no hydrogen peroxide (H2O2) accumulation | stomatal closure ([5]; rbohDrbohF double mutant leaves): induced stomatal closure

Molecule: CLE25p: root-derived CLE peptide transported from roots to leaves (RKVPNGPDPIHN; ends and bridges not checked; UniProt Q8LFL4 58-69, looked up)
drought stress response ([6]; root-derived, transported from roots to leaves): promotes drought stress resistance by stimulating ABA biosynthesis

Molecule: CC1=CC(=O)CC(C)(C)[C@@]1(O)/C=C/C(C)=C\C(=O)O [ABA, abscisic acid]
SRK2D-GFP mobility shift (phosphorylation) [7]: a distinct band shift was detected | SRK2E-GFP mobility shift (phosphorylation) [8]: a distinct band shift was detected | stomatal conductance response to ABA ([9]; 35S::SRK2E(Triple A)/srk2e leaves, 2 µM ABA): insensitive to the ABA treatment | stomatal conductance response to ABA ([9]; 35S::SRK2E/srk2e leaves, 2 µM ABA, compared to srk2e): decreased rapidly | stomatal conductance response to ABA ([9]; bam1-3, ghr1, bam1-3ghr1 leaves, 2 µM ABA): insensitive to the ABA-induced reduction of stomatal conductance | stomatal conductance response to ABA ([9]; cle5-1 leaves, 2 μM ABA): insensitive to ABA treatment | stomatal conductance response to ABA ([9]; pGC1::CLE5/cle5-1 leaves (stomata-specific CLE5), 2 μM ABA): sufficient to elicit ABA-induced stomatal closure | stomatal conductance response to ABA ([9]; wild type and pCLE5::CLE5/cle5-1 leaves, 2 μM ABA): began to close their stomata promptly after ABA application | H2O2 accumulation (DAB staining) ([3]; 1 µM ABA): induced H2O2 accumulation | stomatal closure ([5]; cle5-1 and bam1-3ghr1 leaves, 2 µM ABA, 30 min): failed to induce stomatal closure | stomatal closure [6]: induce rapid stomatal closure

Kd [10]: 2.52 µM | Kd [11]: 7.39 µM
Molecule: RVS[Hyp]GG[Hyp]DPQHH [CLE5 dodecapeptide (CLE5p)]
